Measurements from publication PMC3514014 (Molecular and biochemical parasitology, 2010).
Values belong to the molecule of their own block, whether it stands above or below them. Where a SMILES comes first, the peptide text is derived from it. Where no end group is shown, it is not given here. The star is where a group is joined. ACC = NC(=O)Cc1cc(=O)oc2cc(N*)ccc12; AMC = Cc1cc(=O)oc2cc(N*)ccc12

Experiments:
cathepsin C [1] = conditions: cited from earlier work
[2] = test system: recombinant human cathepsin C; format: biochemical; conditions: for Km / kcat: 25 °C, pH 6.0, 30 mM chloride, mean ± SD, triplicate
[3] = target: T1, recombinant DPAP1 (rDPAP1) (Plasmodium falciparum, UniProt Q8IIJ9); format: biochemical; conditions: for Km / kcat: rDPAP1, 25 °C, pH 6.0, 30 mM chloride, mean ± SD, triplicate, NH = no hydrolysis; for hydrolysis of the substrate: recombinant DPAP1, concentrations up to 500 μM
T1 sequence (Q8IIJ9 28-209 limits assumed): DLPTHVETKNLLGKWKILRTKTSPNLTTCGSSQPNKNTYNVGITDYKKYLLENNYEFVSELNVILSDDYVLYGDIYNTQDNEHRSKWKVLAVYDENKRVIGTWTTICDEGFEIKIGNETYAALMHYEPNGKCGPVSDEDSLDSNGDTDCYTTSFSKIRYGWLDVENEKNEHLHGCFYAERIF
T1 sequence (Q8IIJ9 370-599 limits assumed): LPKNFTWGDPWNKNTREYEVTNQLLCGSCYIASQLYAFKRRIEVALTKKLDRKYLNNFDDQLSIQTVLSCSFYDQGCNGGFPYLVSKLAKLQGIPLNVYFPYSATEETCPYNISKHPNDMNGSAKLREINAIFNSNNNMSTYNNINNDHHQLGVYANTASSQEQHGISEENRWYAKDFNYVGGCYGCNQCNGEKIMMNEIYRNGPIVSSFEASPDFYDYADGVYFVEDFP
T1 sequence (Q8IIJ9 600-700 limits assumed): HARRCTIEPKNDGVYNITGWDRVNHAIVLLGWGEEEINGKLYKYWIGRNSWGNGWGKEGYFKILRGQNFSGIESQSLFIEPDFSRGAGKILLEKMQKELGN

native DPAP1 (nDPAP1) [4] = target: T2, native DPAP1 (nDPAP1) (Plasmodium falciparum, UniProt Q8IIJ9); format: biochemical; conditions: for hydrolysis of the substrate: native DPAP1, concentrations up to 500 μM; for kcat: nDPAP1, 25 °C, pH 6.0, 30 mM chloride, mean ± SD, triplicate, NH = no hydrolysis
T2 sequence (Q8IIJ9 28-209 limits assumed): T1 sequence (Q8IIJ9 28-209 limits assumed)
T2 sequence (Q8IIJ9 370-599 limits assumed): T1 sequence (Q8IIJ9 370-599 limits assumed)
T2 sequence (Q8IIJ9 600-700 limits assumed): T1 sequence (Q8IIJ9 600-700 limits assumed)

[5] = target: T1, recombinant DPAP1 (rDPAP1); assay: Inhibition of recombinant DPAP1; format: biochemical
Outline: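 Recombinant E. coli-expressed DPAP1-His6, activated by TEV cleavage, at 0.8 nM. Run at 25 °C in 50 mM sodium MES pH 6.0 with 2 mM dithiothreitol and 1 mM EDTA, total chloride held at 30 mM with NaCl. Fluorogenic release read against an AMC standard, in triplicate. Rates taken from linear progress-curve segments after ~15 min lag; Ki by Dixon method.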

cathepsin C [6] = conditions: cited from earlier work; remark: listed apart in the source
native DPAP1 (nDPAP1) [7] = target: T2, native DPAP1 (nDPAP1); assay: Inhibition of native DPAP1; format: biochemical; conditions: Fig. 4 and Fig. S4, stated in words
cathepsin C [8] = assay: Inhibition of cathepsin C under the DPAP1 assay conditions; format: biochemical, human; conditions: assay conditions used for DPAP1
[9] = recombinant DPAP1, Fig. 4 and Fig. S4, stated in words

Molecule: NC(Cc1ccccc1)C(=O)NCC(=O)O (racemic) [DL-Phe-Gly]
- inhibition of cathepsin C (cathepsin C [1]): competitively inhibited

Molecule: Cc1cc(=O)oc2cc(NC(=O)[C@H](CCCN=C(N)N)NC(=O)[C@@H](N)CCCN=C(N)N)ccc12 [Arg-Arg-AMC] (H-Arg-Arg-{AMC})
- turnover of the substrate [2]: no turnover

Molecule: CC[C@H](C)[C@H](N)C(=O)N[C@@H](CCCNC(=N)N)C(=O)Nc1ccc2c(CC(N)=O)cc(=O)oc2c1 [Ile-Arg-ACC]
- Km [3]: 3.9 ± 0.2 µM
- kcat [3]: 0.072 ± 0.003 s⁻¹
- Km [2]: 28 ± 2 µM
- kcat [2]: 17 ± 1 s⁻¹

Molecule: N[C@@H](Cc1ccccc1)C(=O)N[C@@H](Cc1ccccc1)C(=O)O [L-Phe-L-Phe] (H-Phe-Phe-OH)
- inhibition of cathepsin C (cathepsin C [1]): competitively inhibited

Molecule: N=C(N)NCCC[C@H](NC(=O)[C@@H](N)Cc1ccccc1)C(=O)Nc1ccc2c(CC(N)=O)cc(=O)oc2c1 [Phe-Arg-ACC] (H-Phe-Arg-{ACC})
- hydrolysis of the substrate [3]: no hydrolysis was observed
- hydrolysis of the substrate (native DPAP1 (nDPAP1) [4]): no hydrolysis was observed
- kinetic behaviour as substrate ([2]; Fig. S3): substrate inhibition was observed
- mode of inhibition ([5]; rDPAP1, hydrolysis of Pro-Arg-AMC, Dixon analysis): purely competitive
- Ki ([5]; rDPAP1, inhibition of hydrolysis of Pro-Arg-AMC, Dixon analysis): 2.2 µM

Molecule: Cc1cc(=O)oc2cc(NC(=O)[C@H](CCCN=C(N)N)NC(=O)[C@@H]3CCCN3)ccc12 [Pro-Arg-AMC] (H-Pro-Arg-{AMC})
- Km [3]: 79 ± 2 µM
- kcat [3]: 1.8 ± 0.1 s⁻¹
- kcat (native DPAP1 (nDPAP1) [4]): 6.2 ± 0.4 s⁻¹
- Km [2]: 130 ± 10 µM
- kcat [2]: 490 ± 10 s⁻¹

Molecule: CC(C)[C@H](N)C(=O)N[C@@H](CCCNC(=N)N)C(=O)Nc1ccc2c(CC(N)=O)cc(=O)oc2c1 [Val-Arg-ACC] (H-Val-Arg-{ACC})
- Km [3]: 20 ± 1 µM
- kcat [3]: 0.72 ± 0.02 s⁻¹
- kcat (native DPAP1 (nDPAP1) [4]): 3.5 ± 0.1 s⁻¹
- Km [2]: 51 ± 8 µM
- kcat [2]: 180 ± 10 s⁻¹

Molecule: Cc1cc(=O)oc2cc(NC(=O)C(Cc3ccccc3)NC(=O)C(N)C(C)C)ccc12 (stereo not drawn) [Val-Phe-AMC] (H-Val-Phe-{AMC}; configuration not given here)
- increase in kcat/Km relative to Pro-Phe-AMC (cathepsin C [6]): 10 fold

Molecule: CC[C@H](N)C(=O)NNC(=O)N[C@@H](CCc1ccccc1)C(=O)N[C@@H](C)Cc1cccc(F)c1 [compound 1, 1-(2S-2-aminobutanoyl)-4-{2S-N-[2S-3-(m-fluorophenyl)propan-2-yl-amide]-4-phenylbutan-2-yl-amide}semicarbazide]
- Ki (native DPAP1 (nDPAP1) [7]): sub-nanomolar
- type of inhibition (cathepsin C [8]): slow, tight-binding inhibitor
- Ki [5, 9]: sub-nanomolar

- Ki (native DPAP1 (nDPAP1) [7]): single-digit nanomolar
- Ki [5, 9]: single-digit nanomolar
Molecule: CC[C@H](N)C(=O)NC(C#N)Cc1ccccc1 (stereo partly shown) [compound 2, S-2-aminobutyryl-phenylalanine-nitrile]

Molecule: NC(=O)[C@@H](N)Cc1ccccc1 [phenylalaninamide]
- inhibition of cathepsin C (cathepsin C [1]): competitively inhibited

Molecule: Arg-Arg-{ACC}
- hydrolysis of the substrate [3]: no hydrolysis was observed
- hydrolysis of the substrate (native DPAP1 (nDPAP1) [4]): no hydrolysis was observed
